Series [1] relates to Leucine-rich repeat serine/threonine-protein kinase 2 (Homo sapiens), Q5S007 [G2019S]. To be noted: HEK293, 1 uM.
Series [2] relates to Mus musculus. As to the kind of experiment: Inhibition of LRRK2 in C57BL/6 mouse brain at 100 mg/kg, ip by ADP-acylphosphate probe-based mass spectrometry relative to vehicle-treated control. The format is functional. A digest of the protocol:
(§1)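 KiNativ chemical proteomics on brains and spleens from mice dosed intraperitoneally at 3, 10, 30, 50 or 100 mg/kg, compared against vehicle-treated animals. Tissue lysed in 5× volume of detergent-free buffer and labeled with an ADP-acylphosphate probe. After workup and trypsin digestion, probe labeling was quantified by mass spectrometry across >150 protein and lipid kinases. Values reflect 5× dilution relative to intact tissue.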

The target of series [3] is Leucine-rich repeat serine/threonine-protein kinase 2 (Homo sapiens) (UniProt Q5S007). The following applies: HEK293, 1 uM.
Series [4] has as its system Mus musculus. As to the kind of experiment: Inhibition of LRRK2 in C57BL/6 mouse spleen at 3 mg/kg, ip by ADP-acylphosphate probe-based mass spectrometry relative to vehicle-treated control. The format is functional. To be noted: C57BL/6, Spleen, route intraperitoneal. A digest of the protocol: as §1
In series [5] the test system is Mus musculus. As to the kind of experiment: Inhibition of LRRK2 in ip dosed C57BL/6 mouse spleen by ADP-acylphosphate probe-based mass spectrometry. The format is functional, organism-based. A digest of the protocol: as §1
In series [6] the target is Leucine-rich repeat serine/threonine-protein kinase 2 (Mus musculus) (UniProt Q5S006). As to the kind of experiment: Inhibition of LRRK2 autophosphorylation at Ser910 and Ser935 mouse embryonic fibroblast cells by immunoblotting analysis. The format is cell-based. The procedure, abridged: (§2)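 Mouse Swiss 3T3 cells or mouse embryonic fibroblasts were treated with DMSO or increasing concentrations of compound for 90 min. Lysates were immunoblotted for LRRK2 phospho-Ser910, phospho-Ser935 and total LRRK2. Immunoblots were run in duplicate and are representative of at least two independent experiments.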
(In general: In western blotting, separated proteins are transferred to a membrane and probed.)

Series [7] shares this target. As to the kind of experiment: Inhibition of LRRK2 autophosphorylation at Ser910 and Ser935 Swiss mouse 3T3 cells by immunoblotting analysis. The format is cell-based. The procedure, abridged:
as §2

Series [8] has as its system Mus musculus. The series is described as follows: Inhibition of TBK1 in C57BL/6 mouse brain at 50 and 100 mg/kg, ip by ADP-acylphosphate probe-based mass spectrometry relative to vehicle-treated control. The format is functional. The following applies: C57BL/6, ip, route intraperitoneal. A digest of the protocol:
as §1

Series [9] relates to Mus musculus. As to the kind of experiment: Inhibition of LRRK2 in C57BL/6 mouse spleen at 10 mg/kg, ip by ADP-acylphosphate probe-based mass spectrometry relative to vehicle-treated control. The format is functional. The following applies: C57BL/6, Spleen, route intraperitoneal. A digest of the protocol: as §1
Series [10] deals with Mus musculus. The series is described as follows: Inhibition of LRRK2 in C57BL/6 mouse spleen at 30 to 100 mg/kg, ip by ADP-acylphosphate probe-based mass spectrometry relative to vehicle-treated control. The format is functional. To be noted: dose mg/kg 30-100; route intraperitoneal. The procedure, abridged: as §1
The subject of series [11] is Mus musculus. As to the kind of experiment: Inhibition of LRRK2 autophosphorylation at Ser910 and Ser935 in C57BL/6 mouse brain at 10 mg/kg, ip by immunoblotting analysis relative to vehicle-treated control. The arrangement: dose 10 mg/kg. The format is functional, organism-based.
In series [12] the test system is Mus musculus. As to the kind of experiment: Inhibition of LRRK2 autophosphorylation at Ser910 and Ser935 in C57BL/6 mouse spleen at 100 mg/kg, ip by immunoblotting analysis relative to vehicle-treated control. The format is functional, organism-based. Set-up: dose 100 mg/kg.
Series [13] has as its system Mus musculus. As to the kind of experiment: Inhibition of LRRK2 autophosphorylation at Ser910 and Ser935 in C57BL/6 mouse kidney at 50 mg/kg, ip by immunoblotting analysis relative to vehicle-treated control. The format is functional, organism-based. Set-up: dose 50 mg/kg.
The test system of series [14] is Mus musculus. The series is described as follows: Inhibition of LRRK2 autophosphorylation at Ser910 and Ser935 in C57BL/6 mouse brain at 50 mg/kg, ip by immunoblotting analysis relative to vehicle-treated control. The format is functional, organism-based. The arrangement: dose 50 mg/kg.
Series [15] has as its system Mus musculus. As to the kind of experiment: Inhibition of JNK3 in ip dosed C57BL/6 mouse brain by ADP-acylphosphate probe-based mass spectrometry. The format is functional, organism-based. The procedure, abridged:
as §1

Series [16] deals with T1, Mitogen-activated protein kinase kinase kinase 9 (Homo sapiens, UniProt P80192). As to the kind of experiment: Inhibition of MLK1 by radiometric assay. The procedure, abridged: (§3)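 Radioactivity-based enzymatic kinase assay run in the Dundee profiling panel of 138 kinases. Kinases were first screened at 10 μM inhibitor, with activity expressed relative to a DMSO control. A dose–response analysis then gave the IC50.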

In a further series the test system is Liver. As to the kind of experiment: Half life in mouse liver microsomes at 1 uM. The format is ADME, Microsome. The procedure, abridged: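 Metabolic stability determined by incubation with mouse liver microsomes; half-life (T1/2) reported in minutes.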
(Liver microsomes are vesicles of endoplasmic reticulum, rich in cytochrome P450 enzymes.)

Series [17] relates to Mus musculus. As to the kind of experiment: Inhibition of JNK1 in C57BL/6 mouse brain at 50 and 100 mg/kg, ip by ADP-acylphosphate probe-based mass spectrometry relative to vehicle-treated control. The format is functional. To be noted: C57BL/6, ip, route intraperitoneal. The procedure, abridged: as §1
Series [18] concerns Mus musculus. As to the kind of experiment: Inhibition of JNK1 in ip dosed C57BL/6 mouse brain by ADP-acylphosphate probe-based mass spectrometry. The format is functional, organism-based. A digest of the protocol:
as §1

Series [19] concerns the target T2, MAP kinase-interacting serine/threonine-protein kinase 2 (Homo sapiens, UniProt Q9HBH9). The series is described as follows: Inhibition of MNK2 at 10 uM by radiometric assay. A digest of the protocol: (§4)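 Dundee panel of 138 kinases screened at 10 μM compound using radioactivity-based enzymatic assays. Activity was expressed relative to DMSO control.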
In series [20] the test system is Mus musculus. As to the kind of experiment: Inhibition of JNK3 in C57BL/6 mouse brain at 50 and 100 mg/kg, ip by ADP-acylphosphate probe-based mass spectrometry relative to vehicle-treated control. The following applies: C57BL/6, ip, route intraperitoneal. The format is functional. A digest of the protocol:
as §1

In series [21] the test system is Mus musculus. The series is described as follows: Half life in mouse at 1 mg/kg, iv. The format is ADME, organism-based. Set-up: dose 1 mg/kg, route intravenous. The following applies: in vivo. A digest of the protocol:
(§5)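 Mouse pharmacokinetics run by a contract lab; parameters reported include oral bioavailability (%F), plasma AUClast and half-life. Full PK parameter set is given in the Supporting Information.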

Series [22] concerns the target T2, MAP kinase-interacting serine/threonine-protein kinase 2. As to the kind of experiment: Inhibition of MNK2 by radiometric assay. A digest of the protocol: as §3
For series [23], the system named is Mus musculus. The series is described as follows: Inhibition of LRRK2 autophosphorylation at Ser910 and Ser935 in C57BL/6 mouse brain at 30 mg/kg, ip by immunoblotting analysis relative to vehicle-treated control. The arrangement: dose 30 mg/kg. The format is functional, organism-based.
Series [24] can be described thus: Oral bioavailability in mouse at 10 mg/kg. The format is ADME, organism-based. The following applies: in vivo. A digest of the protocol:
as §5

The test system of series [25] is Mus musculus. The series is described as follows: Inhibition of TBK1 in ip dosed C57BL/6 mouse brain by ADP-acylphosphate probe-based mass spectrometry. The format is functional, organism-based. The procedure, abridged:
as §1

The subject of series [26] is Mus musculus. The series is described as follows: AUClast in mouse at 10 mg/kg, po. The format is ADME, organism-based, Plasma. Set-up: time 0 - last, dose 10 mg/kg, route oral. The following applies: in vivo. A digest of the protocol:
as §5

Series [27] has as its system Mus musculus. The series is described as follows: Inhibition of LRRK2 in C57BL/6 mouse brain at 30 mg/kg, ip by ADP-acylphosphate probe-based mass spectrometry relative to vehicle-treated control. The format is functional. To be noted: C57BL/6, Brain, route intraperitoneal. The procedure, abridged: as §1
For series [28], the system named is Mus musculus. As to the kind of experiment: Inhibition of JNK2 in C57BL/6 mouse brain at 50 and 100 mg/kg, ip by ADP-acylphosphate probe-based mass spectrometry relative to vehicle-treated control. The format is functional. To be noted: C57BL/6, ip, route intraperitoneal. A digest of the protocol: as §1
The subject of series [29] is Mus musculus. As to the kind of experiment: Inhibition of LRRK2 in ip dosed C57BL/6 mouse brain by ADP-acylphosphate probe-based mass spectrometry. The format is functional, organism-based. A digest of the protocol: as §1
Series [30] deals with Mus musculus. As to the kind of experiment: Inhibition of LRRK2 in C57BL/6 mouse brain at 50 mg/kg, ip by ADP-acylphosphate probe-based mass spectrometry relative to vehicle-treated control. The following applies: C57BL/6, Brain, route intraperitoneal. The format is functional. The procedure, abridged:
as §1

The test system of series [31] is Mus musculus. The series is described as follows: Inhibition of LRRK2 autophosphorylation at Ser910 and Ser935 in C57BL/6 mouse spleen at 50 mg/kg, ip by immunoblotting analysis relative to vehicle-treated control. The format is functional, organism-based. Set-up: dose 50 mg/kg.
The test system of series [32] is Mus musculus. The series is described as follows: Inhibition of LRRK2 autophosphorylation at Ser910 and Ser935 in C57BL/6 mouse kidney at 100 mg/kg, ip by immunoblotting analysis relative to vehicle-treated control. The format is functional, organism-based. Set-up: dose 100 mg/kg.
For series [33], the system named is Mus musculus. The series is described as follows: Inhibition of JNK2 in ip dosed C57BL/6 mouse brain by ADP-acylphosphate probe-based mass spectrometry. The format is functional, organism-based. The procedure, abridged: as §1
For series [34], the system named is Mast/stem cell growth factor receptor Kit (Homo sapiens), P10721 [L576P]. As to the kind of experiment: Inhibition of cKIT L576P mutant at 1 uM by KinomeScan assay.
Series [35] concerns the target T1, Mitogen-activated protein kinase kinase kinase 9. As to the kind of experiment: Inhibition of MLK1 at 10 uM by radiometric assay. A digest of the protocol:
as §4

For series [36], the system named is Mus musculus. As to the kind of experiment: Inhibition of LRRK2 autophosphorylation at Ser910 and Ser935 in C57BL/6 mouse brain at 100 mg/kg, ip by immunoblotting analysis relative to vehicle-treated control. The format is functional, organism-based. The arrangement: dose 100 mg/kg.

Activity calls are given as the source filed them. The rule behind the calls is not given here.

In general, inhibition refers to the share of the control response that was lost under treatment. The term inhibition in vivo denotes how much of the control response was suppressed. One may read the IC50 as the concentration at which inhibition is half-maximal. Low readings indicate greater potency in that assay, high ones weaker potency in that assay. In general, bioavailability refers to the share of a dose that reaches the circulation, judged against a reference dose that is usually intravenous. High values mean much systemic uptake, low ones little systemic uptake.

Sequence of Leucine-rich repeat serine/threonine-protein kinase 2 (Mus musculus) (Q5S006 whole entry): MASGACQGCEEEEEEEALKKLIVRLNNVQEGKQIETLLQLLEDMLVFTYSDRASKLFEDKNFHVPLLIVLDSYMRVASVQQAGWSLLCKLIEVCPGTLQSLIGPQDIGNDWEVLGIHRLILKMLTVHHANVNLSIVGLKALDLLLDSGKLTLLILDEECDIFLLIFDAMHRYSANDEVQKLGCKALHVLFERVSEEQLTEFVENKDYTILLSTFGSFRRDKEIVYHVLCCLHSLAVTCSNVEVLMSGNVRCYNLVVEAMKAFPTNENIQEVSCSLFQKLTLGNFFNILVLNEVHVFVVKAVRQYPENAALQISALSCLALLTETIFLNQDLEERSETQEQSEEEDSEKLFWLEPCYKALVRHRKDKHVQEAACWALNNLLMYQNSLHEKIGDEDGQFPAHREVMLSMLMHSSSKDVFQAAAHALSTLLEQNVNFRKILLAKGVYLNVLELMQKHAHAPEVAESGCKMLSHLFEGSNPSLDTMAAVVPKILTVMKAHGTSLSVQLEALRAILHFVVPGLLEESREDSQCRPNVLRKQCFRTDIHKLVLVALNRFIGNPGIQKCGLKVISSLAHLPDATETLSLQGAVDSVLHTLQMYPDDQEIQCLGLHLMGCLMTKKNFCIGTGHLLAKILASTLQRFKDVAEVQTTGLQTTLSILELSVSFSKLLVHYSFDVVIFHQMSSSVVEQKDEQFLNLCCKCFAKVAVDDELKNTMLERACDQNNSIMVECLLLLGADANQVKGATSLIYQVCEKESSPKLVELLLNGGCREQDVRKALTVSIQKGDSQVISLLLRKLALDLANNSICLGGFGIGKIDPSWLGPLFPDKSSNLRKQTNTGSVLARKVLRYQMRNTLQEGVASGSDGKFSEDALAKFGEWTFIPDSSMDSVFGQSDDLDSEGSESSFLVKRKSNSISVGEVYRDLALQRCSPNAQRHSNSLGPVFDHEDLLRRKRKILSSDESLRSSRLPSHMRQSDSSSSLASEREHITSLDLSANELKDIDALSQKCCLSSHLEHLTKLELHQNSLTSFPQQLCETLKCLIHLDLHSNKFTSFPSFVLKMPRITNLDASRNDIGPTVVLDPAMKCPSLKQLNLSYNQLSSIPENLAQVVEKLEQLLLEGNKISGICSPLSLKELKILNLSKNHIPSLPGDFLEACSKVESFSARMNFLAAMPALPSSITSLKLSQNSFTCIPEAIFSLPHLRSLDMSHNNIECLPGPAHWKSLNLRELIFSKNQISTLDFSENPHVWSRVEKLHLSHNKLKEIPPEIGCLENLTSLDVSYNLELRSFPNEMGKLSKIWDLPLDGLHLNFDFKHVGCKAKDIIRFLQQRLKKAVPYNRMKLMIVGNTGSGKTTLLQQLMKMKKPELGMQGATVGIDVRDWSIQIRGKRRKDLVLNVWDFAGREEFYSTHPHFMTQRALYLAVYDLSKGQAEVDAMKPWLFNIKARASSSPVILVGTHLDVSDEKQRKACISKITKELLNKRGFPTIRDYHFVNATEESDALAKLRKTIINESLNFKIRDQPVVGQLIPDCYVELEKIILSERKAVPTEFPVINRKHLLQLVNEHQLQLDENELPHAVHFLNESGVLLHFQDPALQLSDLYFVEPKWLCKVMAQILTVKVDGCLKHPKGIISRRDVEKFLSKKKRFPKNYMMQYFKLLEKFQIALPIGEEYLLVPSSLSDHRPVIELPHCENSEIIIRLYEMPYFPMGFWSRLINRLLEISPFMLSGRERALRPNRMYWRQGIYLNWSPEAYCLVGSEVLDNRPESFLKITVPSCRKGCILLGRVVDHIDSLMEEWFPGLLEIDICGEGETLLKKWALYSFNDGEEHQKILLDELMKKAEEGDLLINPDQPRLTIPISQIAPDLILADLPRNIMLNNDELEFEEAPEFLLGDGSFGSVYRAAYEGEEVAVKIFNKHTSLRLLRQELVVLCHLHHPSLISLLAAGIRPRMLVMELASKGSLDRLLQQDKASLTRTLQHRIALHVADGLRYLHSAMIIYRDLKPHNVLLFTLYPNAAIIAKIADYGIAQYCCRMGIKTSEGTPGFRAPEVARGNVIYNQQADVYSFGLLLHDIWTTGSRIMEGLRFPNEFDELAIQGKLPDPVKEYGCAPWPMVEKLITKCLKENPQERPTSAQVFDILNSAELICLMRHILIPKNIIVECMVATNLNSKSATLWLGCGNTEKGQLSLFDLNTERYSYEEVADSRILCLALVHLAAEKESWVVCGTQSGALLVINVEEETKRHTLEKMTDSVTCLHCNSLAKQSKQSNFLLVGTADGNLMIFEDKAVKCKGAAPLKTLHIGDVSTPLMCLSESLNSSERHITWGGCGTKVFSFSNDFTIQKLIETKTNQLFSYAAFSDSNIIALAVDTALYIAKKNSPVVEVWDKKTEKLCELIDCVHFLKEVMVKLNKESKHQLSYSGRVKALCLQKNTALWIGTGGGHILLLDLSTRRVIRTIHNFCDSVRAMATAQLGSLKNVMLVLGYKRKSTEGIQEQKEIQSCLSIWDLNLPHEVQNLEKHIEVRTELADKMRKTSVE
Sequence of Leucine-rich repeat serine/threonine-protein kinase 2 (Homo sapiens) (Q5S007 whole entry): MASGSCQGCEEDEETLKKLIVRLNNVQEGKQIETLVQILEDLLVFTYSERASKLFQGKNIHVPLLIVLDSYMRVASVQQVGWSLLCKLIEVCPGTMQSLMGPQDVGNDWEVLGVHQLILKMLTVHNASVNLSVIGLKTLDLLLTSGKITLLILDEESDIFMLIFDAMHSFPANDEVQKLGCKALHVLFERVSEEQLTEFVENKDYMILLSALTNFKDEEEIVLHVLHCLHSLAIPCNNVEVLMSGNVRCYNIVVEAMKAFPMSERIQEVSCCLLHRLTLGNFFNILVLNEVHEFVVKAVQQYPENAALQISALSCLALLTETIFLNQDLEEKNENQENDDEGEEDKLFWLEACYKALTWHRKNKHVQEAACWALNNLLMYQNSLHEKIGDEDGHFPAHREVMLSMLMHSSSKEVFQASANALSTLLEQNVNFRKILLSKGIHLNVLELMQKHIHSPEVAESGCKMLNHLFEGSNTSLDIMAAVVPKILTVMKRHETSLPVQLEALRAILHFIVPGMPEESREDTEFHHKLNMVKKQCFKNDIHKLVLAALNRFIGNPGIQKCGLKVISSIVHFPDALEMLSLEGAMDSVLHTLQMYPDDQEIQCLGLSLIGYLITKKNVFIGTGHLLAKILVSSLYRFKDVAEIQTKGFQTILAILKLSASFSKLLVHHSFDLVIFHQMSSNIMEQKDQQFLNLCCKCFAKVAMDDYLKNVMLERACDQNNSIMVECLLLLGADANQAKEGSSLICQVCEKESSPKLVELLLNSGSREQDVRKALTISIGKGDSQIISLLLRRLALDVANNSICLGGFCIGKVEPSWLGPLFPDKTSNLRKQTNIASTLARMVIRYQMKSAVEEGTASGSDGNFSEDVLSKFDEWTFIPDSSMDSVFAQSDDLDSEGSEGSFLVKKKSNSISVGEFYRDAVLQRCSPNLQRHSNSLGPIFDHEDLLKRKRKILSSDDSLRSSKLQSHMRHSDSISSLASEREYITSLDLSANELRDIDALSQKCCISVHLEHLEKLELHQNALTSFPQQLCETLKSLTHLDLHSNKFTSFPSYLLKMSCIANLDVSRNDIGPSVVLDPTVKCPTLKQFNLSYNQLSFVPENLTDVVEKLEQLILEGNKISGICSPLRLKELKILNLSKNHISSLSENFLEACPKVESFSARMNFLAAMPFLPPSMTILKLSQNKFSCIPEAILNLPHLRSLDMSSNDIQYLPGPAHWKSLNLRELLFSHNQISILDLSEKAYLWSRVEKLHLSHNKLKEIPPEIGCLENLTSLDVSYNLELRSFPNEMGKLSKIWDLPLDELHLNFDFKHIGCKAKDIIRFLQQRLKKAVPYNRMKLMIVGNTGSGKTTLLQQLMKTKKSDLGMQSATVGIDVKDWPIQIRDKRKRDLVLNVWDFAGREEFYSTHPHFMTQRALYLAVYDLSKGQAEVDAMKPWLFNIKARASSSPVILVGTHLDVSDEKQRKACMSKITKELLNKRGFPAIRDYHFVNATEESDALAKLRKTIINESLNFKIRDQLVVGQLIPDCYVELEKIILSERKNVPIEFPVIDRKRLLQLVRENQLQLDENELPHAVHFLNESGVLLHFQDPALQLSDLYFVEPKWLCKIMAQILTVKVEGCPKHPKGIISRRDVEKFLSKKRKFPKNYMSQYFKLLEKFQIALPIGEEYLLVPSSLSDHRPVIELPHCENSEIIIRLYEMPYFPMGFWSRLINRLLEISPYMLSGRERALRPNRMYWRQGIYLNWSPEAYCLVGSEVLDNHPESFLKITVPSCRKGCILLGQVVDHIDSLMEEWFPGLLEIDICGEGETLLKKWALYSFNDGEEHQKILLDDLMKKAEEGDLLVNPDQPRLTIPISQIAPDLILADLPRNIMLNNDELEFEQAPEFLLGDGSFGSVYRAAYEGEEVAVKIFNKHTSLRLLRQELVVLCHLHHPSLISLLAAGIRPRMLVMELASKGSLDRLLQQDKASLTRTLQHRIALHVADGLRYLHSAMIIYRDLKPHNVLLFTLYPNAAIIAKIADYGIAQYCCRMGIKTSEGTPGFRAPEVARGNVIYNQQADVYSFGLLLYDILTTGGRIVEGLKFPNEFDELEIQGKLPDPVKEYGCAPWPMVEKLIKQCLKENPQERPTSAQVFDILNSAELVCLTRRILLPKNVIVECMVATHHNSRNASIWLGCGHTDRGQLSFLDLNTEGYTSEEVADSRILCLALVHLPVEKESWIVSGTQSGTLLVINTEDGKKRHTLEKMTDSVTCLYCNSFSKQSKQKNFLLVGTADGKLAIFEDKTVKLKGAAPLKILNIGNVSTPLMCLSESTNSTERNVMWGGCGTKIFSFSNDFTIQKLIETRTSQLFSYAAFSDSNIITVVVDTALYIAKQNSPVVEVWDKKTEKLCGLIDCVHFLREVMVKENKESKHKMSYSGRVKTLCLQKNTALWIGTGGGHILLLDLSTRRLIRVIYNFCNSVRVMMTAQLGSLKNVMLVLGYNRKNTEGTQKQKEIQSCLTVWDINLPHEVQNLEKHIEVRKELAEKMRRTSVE
Sequence of Leucine-rich repeat serine/threonine-protein kinase 2 (Homo sapiens), Q5S007 [G2019S] (Q5S007 whole entry G2019S): as the sequence (Q5S007 whole entry) above, with G2019S counted along it

Take `COc1cc(C(=O)N2CCC(N3CCN(C)CC3)CC2)ccc1Nc1ncc2c(n1)N(C)c1ccccc1C(=O)N2C`: the inhibition result in [1] and in [3] was “Active” each time. In the series with Mus musculus [2], the inhibition result is “inactive”.

`CNc1nc(Nc2ccc(C(=O)N3CCOCC3)cc2OC)ncc1Cl`: the inhibition in vivo at 3 mg/kg with Mus musculus [4] was 40%. Moreover, the inhibition result in the series with Mus musculus [5] was “Dose-dependent effect”; in series [6] it was “Dose-dependent effect”; in series [7], “Dose-dependent effect”; in the series with Mus musculus [15] it was “Dose-dependent effect”; in the series on Mus musculus [18], “Dose-dependent effect”; in [19], over 80%. Also, the inhibition entry was “Dose-dependent effect” in the series on Mus musculus [25], “Dose-dependent effect” in the series on Mus musculus [29], “Dose-dependent effect” in the series on Mus musculus [33] and over 80% in series [35]. Also, the inhibition in vivo at 100 mg/kg in the series with Mus musculus [8] was 35%; in the series with Mus musculus [17], 35%; in the series with Mus musculus [20], 35%; in the series on Mus musculus [28] it was 35%; with Mus musculus [2] (C57BL/6, Brain, route intraperitoneal), 70%. For the same compound, 10 mg/kg produced 80% inhibition in vivo in the series on Mus musculus [9]. The “inhibition (INH)” value with Mus musculus [10] is over 90%. Also, the inhibition result with Mus musculus [11], with Mus musculus [12], in the series with Mus musculus [13], in the series with Mus musculus [14], in the series with Mus musculus [23] and with Mus musculus [31] was “Active” throughout. For the same compound, the inhibition result (in the series with Mus musculus [32]; in series [34]; in the series on Mus musculus [36]) was “Active” throughout. Further, the figures for the IC50 in series [16] and in [22] were 2100 nM and 600 nM, respectively. Also, the t1/2 in the series on Liver amounted to 13 min; in the series with Mus musculus [21], 7.8 min. Also, the bioavailability in series [24] was 67%. In the series with Mus musculus [26], the AUClast came to 502 ng·h/mL. Besides, 30 mg/kg produced 40% inhibition in vivo in the series on Mus musculus [27]. In the series on Mus musculus [30], this compound displayed an inhibition in vivo at 50 mg/kg of 70%.

For the origin of these results see ChEMBL document CHEMBL2169803, “Brain Penetrant LRRK2 Inhibitor” (ACS Med Chem Lett, 2012).
